The results in this text go back to ChEMBL document CHEMBL1136861, “Identification of a series of benzoxazoles as potent 5-HT6 ligands” (Bioorg Med Chem Lett, 2009).

Each structure is given as a SMILES string.

For the first test, the target named is T1, 5-hydroxytryptamine receptor 6 (Homo sapiens, UniProt P50406). The experiment in a line: Antagonist activity at human cloned 5HT6 receptor expressed in human HeLa cells assessed as blockage of 5-HT-stimulated cAMP formation after 10 mins by radioimmunoassay. It counts as functional, cell-based. The procedure, abridged: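 HeLa cells stably transfected with human 5-HT6 receptor; antagonism read as blockade of 5-HT-stimulated cAMP formation; IC50 and Imax values determined in triplicate.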
T1 sequence (P50406 whole entry): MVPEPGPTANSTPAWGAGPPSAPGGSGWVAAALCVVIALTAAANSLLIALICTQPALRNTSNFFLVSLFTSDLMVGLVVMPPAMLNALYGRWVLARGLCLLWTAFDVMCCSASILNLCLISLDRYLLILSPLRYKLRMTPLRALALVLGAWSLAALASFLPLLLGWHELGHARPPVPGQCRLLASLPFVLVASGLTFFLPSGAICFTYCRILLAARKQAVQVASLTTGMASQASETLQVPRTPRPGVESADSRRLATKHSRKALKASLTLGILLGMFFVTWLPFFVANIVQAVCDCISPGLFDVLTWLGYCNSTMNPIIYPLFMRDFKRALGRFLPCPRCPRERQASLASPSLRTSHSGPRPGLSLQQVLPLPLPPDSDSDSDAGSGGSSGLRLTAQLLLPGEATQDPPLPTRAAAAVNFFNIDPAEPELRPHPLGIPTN
(In general: Cyclic AMP is a second messenger, typically raised through Gs and lowered through Gi signalling.)
Turning to `CCN1CCN(c2nc3c(S(=O)(=O)c4cccc5ccccc45)cccc3o2)CC1`, the IC50 (in general, the point on the concentration scale where inhibition reaches its midpoint) is 248 nM and the Imax stood at 89%.

With `O=S(=O)(c1cc(Cl)ccc1Cl)c1cccc2oc(N3CCNCC3)nc12`, the IC50 worked out at 117 nM and the Imax amounted to 92%.

In the case of `COc1cccc(S(=O)(=O)c2cccc3oc(N4CCNCC4)nc23)c1`, the IC50 was found to be 100 nM and the Imax worked out at 92%.

For the compound `O=S(=O)(c1cccc2ccccc12)c1cccc2oc(N3CCNCC3)nc12`, the IC50 turned out to be 96 nM and the Imax is 97%.

Regarding `O=S(=O)(c1cccc(C(F)(F)F)c1)c1cccc2oc(N3CCNCC3)nc12`, the IC50 amounted to 120 nM and the Imax turned out to be 96%.

`O=S(=O)(c1cccc2ccccc12)c1cccc2nc(N3CCNCC3)oc12`: the IC50 was found to be 77 nM and the Imax is 96%.

With `CN1CCN(c2nc3c(S(=O)(=O)c4cccc5ccccc45)cccc3o2)CC1`, the IC50 is 105 nM and the Imax is 83%.

A further test has as its target T1, 5-hydroxytryptamine receptor 6. The experiment in a line: Displacement of [3H]LSD from human cloned 5HT6 receptor expressed in human HeLa cells. It counts as cell-based. The procedure, abridged:
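Human 5-HT6 receptor cloned and stably expressed in HeLa cells; competition binding with [3H]-LSD as radioligand; Ki values determined in triplicate.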
For orientation: Loss of bound radioactivity is the signal in a displacement assay; it reports binding, not function.
Regarding `O=S(=O)(c1cccc2ccccc12)c1cccc2oc(N3CCN(C4CCCC4)CC3)nc12`, the affinity corresponds to a Ki of 79 nM.

With `O=S(=O)(c1cccc2ccccc12)c1cccc2oc(N3CCN(CCCc4ccccc4)CC3)nc12`, the Ki (commonly the dissociation constant of the complex between target and ligand, obtained from inhibition or displacement) was found to be 127 nM.

Compound `O=S(=O)(c1cccc2ccccc12)c1cccc2nc(N3CCNCC3)oc12` registered a Ki of 7.1 nM.

For `O=S(=O)(c1ccccc1)c1cccc2oc(N3CCNCC3)nc12`, the Ki was found to be 41 nM.

`CN1CCN(c2nc3c(S(=O)(=O)c4cccc5ccccc45)cccc3o2)CC1` showed a Ki of 9.7 nM. This Ki lies about 4.2-fold lower than the previous one.
